In ChEMBL document CHEMBL2406922, “Synthesis and Metabolic Studies of Host Directed Inhibitors for Anti Viral Therapy” (ACS Med Chem Lett, 2013):

Key:
Influenza A virus [1] = assay: Antiviral activity against Influenza A virus A/Aichi/1968(H3N2) by firefly luciferase reporter gene assay; type: functional, organism-based
Outline: (§1)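 293T cells were transfected with an IAV firefly-luciferase minigenome reporter plasmid (1 µg/10^5 cells), cryopreserved 28 h post-transfection, thawed, and seeded at 3×10^4 cells/well. After 20 h they were infected with TPCK-trypsin-activated IAV (MOI 0.1 pfu/cell). Luciferase bioluminescence was read 28 h post-infection after adding Bright-Glo or Dual-Glo substrate.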

Influenza A virus [2] = assay: Antiviral activity against Influenza A virus A/sw/Texas/2009(H1N1) virus by firefly luciferase reporter gene assay; type: functional, organism-based; outline: as §1
[3] = Antiviral activity against Measles virus Edmonston infected in african green monkey Vero cells after 20 hrs by luciferase reporter gene assay; type: functional, cell-based, Measles virus strain Edmonston; settings: Measles morbillivirus
Outline: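 Cells seeded at 3×10^4/well and incubated 20 h, then infected with Renilla luciferase-expressing recombinant MeV-Edmonston (recMeV-ren) at MOI 0.2 TCID50/cell. Luciferase substrate added 28 h post-infection; bioluminescence read to quantify reporter expression.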

Influenza A virus [4] = assay: Antiviral activity against Influenza A virus WSN/1933 (H1N1) infected in human 293T cells after 20 hrs by luciferase reporter gene assay; type: functional, organism-based; settings: A/WSN/1933(H1N1), HEK-293T; outline: as §1
[5] = system: Respiratory syncytial virus; assay: Antiviral activity against Respiratory syncytial virus by firefly luciferase reporter gene assay; type: functional, organism-based; settings: human respiratory syncytial virus
[6] = Half life in hamster liver S9 fraction; type: ADME, subcellular; settings: cricetinae
Liver = assay: (§2) Half life in human liver S9 fraction; type: ADME, subcellular; settings: s9
[7] = Solubility of the compound at pH 7.4; type: physicochemical; settings: buffer
[8] = as §2; type: ADME, subcellular; settings: liver S9 fraction

CCOC(=O)Cn1c(-c2nonc2NC(=O)c2ccccc2F)nc2ccccc21
EC50 (Influenza A virus [1]): 0.05 µM
EC50 (Influenza A virus [2]): 0.1 µM
EC50 [3]: 0.023 µM
EC50 (Influenza A virus [4]): 0.012 µM
EC50 [5]: 0.14 µM

C#CCn1c([S+](=O)([O-])Cc2ccc(F)cc2)nc(-c2ccccc2)c1-c1ccccc1
half-life [6]: < 2.5 min
EC50 (Influenza A virus [1]): 0.92 µM
t1/2 (Liver): 19 min
EC50 (Influenza A virus [2]): 0.2 µM
EC50 [3]: 0.74 µM
EC50 (Influenza A virus [4]): 0.5 µM
EC50 [5]: 0.45 µM

COc1ccc(-n2c(SC(C)C(=O)Nc3ccc(C)cc3Cl)nc3ccccc32)cc1 (stereo unspecified)
EC50 (Influenza A virus [2]): 0.04 µM
EC50 [5]: 0.07 µM

Cn1c(S(=O)(=O)C(F)(F)c2ccccc2)nc(-c2ccccc2)c1-c1ccccc1
EC50 [3]: > 10 µM
EC50 (Influenza A virus [4]): > 10 µM

Cn1c(S(=O)(=O)C(F)(F)c2ccc(F)cc2)nc(-c2ccc(F)cc2)c1-c1ccc(F)cc1
half-life [6]: 54 min
t1/2 (Liver): > 90 min
EC50 [3]: > 10 µM
EC50 (Influenza A virus [4]): > 10 µM

Cn1c(S(=O)(=O)Nc2ccccc2)nc(-c2ccccc2)c1-c1ccccc1
half-life [6]: < 2.5 min
t1/2 (Liver): 27 min
EC50 [3]: > 10 µM
EC50 (Influenza A virus [4]): > 10 µM

Cn1c(C(=O)Nc2ccccc2F)nc(-c2ccccc2)c1-c1ccccc1
EC50 [3]: 9 µM
EC50 (Influenza A virus [4]): 10 µM

Cn1c(C(=O)Nc2ccccc2[N+](=O)[O-])nc(-c2ccccc2)c1-c1ccccc1
EC50 [3]: 9 µM
EC50 (Influenza A virus [4]): 6 µM

Cn1c(C(=O)Cc2ccccc2)nc(-c2ccccc2)c1-c1ccccc1
half-life [6]: 5 min
t1/2 (Liver): > 90 min
EC50 [3]: > 10 µM
EC50 (Influenza A virus [4]): 10 µM

Cn1c(C(O)Cc2ccccc2)nc(-c2ccccc2)c1-c1ccccc1 (stereo unspecified)
EC50 [3]: > 10 µM
EC50 (Influenza A virus [4]): > 10 µM

Cn1c(CCc2ccccc2)nc(-c2ccccc2)c1-c1ccccc1
EC50 [3]: 6 µM
EC50 (Influenza A virus [4]): 10 µM

CN(Cc1nc(-c2ccccc2)c(-c2ccccc2)n1C)c1ccccc1
half-life [6]: < 5 min
t1/2 (Liver): 165 min
solubility [7]: < 15 µg/mL
EC50 [3]: 0.91 µM
EC50 (Influenza A virus [4]): 0.88 µM

CN(Cc1nc(-c2ccccc2)c(-c2ccccc2)n1C)c1ccc(O)cc1
EC50 [3]: 10 µM
EC50 (Influenza A virus [4]): 10 µM

CN(Cc1nc(-c2ccccc2)c(-c2ccccc2)n1C)c1ccccc1C(=O)O
solubility [7]: > 300 µg/mL
EC50 [3]: 3 µM
EC50 (Influenza A virus [4]): 3 µM

CN(Cc1nc(-c2ccccc2)c(-c2ccccc2)n1C)c1ccccn1
EC50 [3]: 10 µM
EC50 (Influenza A virus [4]): 10 µM

Cn1c(CN(Cc2ccccc2)c2ccccc2)nc(-c2ccccc2)c1-c1ccccc1
EC50 [3]: > 10 µM
EC50 (Influenza A virus [4]): > 10 µM

CCN(Cc1nc(-c2ccccc2)c(-c2ccccc2)n1C)c1ccccc1
EC50 [3]: 10 µM
EC50 (Influenza A virus [4]): 10 µM

CCOC(=O)Cn1c(-c2ncsc2NC(=O)c2c(F)cccc2F)nc2ccccc21
EC50 [3]: 10 µM
EC50 (Influenza A virus [4]): 10 µM

CC(C)n1c(-c2csc(NC(=O)c3c(F)cccc3F)n2)nc2ccccc21
EC50 [3]: 10 µM
EC50 (Influenza A virus [4]): 4 µM

O=C(O)Cn1c(-c2csc(NC(=O)c3c(F)cccc3F)n2)nc2ccccc21
EC50 [3]: > 10 µM
EC50 (Influenza A virus [4]): > 10 µM

Cn1cc(NC(=O)c2ccccc2F)c(-c2nc3ccccc3[nH]2)n1
EC50 [3]: > 10 µM
EC50 (Influenza A virus [4]): > 10 µM

Nc1ccc(C(=O)Cn2c(-c3nccnc3NC(=O)c3ccccc3)nc3ccccc32)cc1
EC50 [3]: > 10 µM
EC50 (Influenza A virus [4]): > 10 µM

O=S(=O)(Cc1ccccc1)c1nc(-c2ccccc2)c(-c2ccccc2)[nH]1
half-life [6]: < 2.5 min
t1/2 (Liver): 14 min
EC50 [3]: > 10 µM
EC50 (Influenza A virus [4]): > 10 µM

Cn1c(S(=O)(=O)Cc2ccccc2)nc(-c2ccccc2)c1-c1ccccc1
half-life [6]: < 2.5 min
half-life [8]: 2 min
EC50 [3]: 4 µM
EC50 (Influenza A virus [4]): 0.3 µM

Cn1c(S(=O)(=O)Cc2ccc(F)cc2)nc(-c2ccc(F)cc2)c1-c1ccc(F)cc1
half-life [6]: < 2.5 min
t1/2 (Liver): < 2.5 min
EC50 [3]: > 10 µM
EC50 (Influenza A virus [4]): > 10 µM

CCn1c(S(=O)(=O)Cc2ccccc2)nc(-c2ccccc2)c1-c1ccccc1
EC50 [3]: 1 µM
EC50 (Influenza A virus [4]): 2 µM

O=S(=O)(Cc1ccccc1)c1nc(-c2ccccc2)c(-c2ccccc2)n1Cc1ccccc1
EC50 [3]: > 10 µM
EC50 (Influenza A virus [4]): 10 µM

C=CCn1c(S(=O)(=O)Cc2ccc(F)cc2)nc(-c2ccccc2)c1-c1ccccc1
EC50 [3]: 4.6 µM
EC50 (Influenza A virus [4]): 4.2 µM

Cn1c(S(=O)(=O)Cc2ccncc2)nc(-c2ccccc2)c1-c1ccccc1
EC50 [3]: > 10 µM
EC50 (Influenza A virus [4]): > 10 µM

Cn1c(S(=O)(=O)Cc2cccnc2)nc(-c2ccccc2)c1-c1ccccc1
EC50 [3]: 9 µM
EC50 (Influenza A virus [4]): > 10 µM

Cn1c(S(=O)(=O)Cc2ccc(F)cc2)nc(-c2ccc(F)cc2)c1-c1ccncc1
EC50 [3]: > 10 µM
EC50 (Influenza A virus [4]): > 10 µM

Cn1c(S(=O)(=O)Cc2ccc(F)cc2)nc(-c2ccc(F)cc2)c1-c1cccnc1
EC50 [3]: > 10 µM
EC50 (Influenza A virus [4]): > 10 µM

Cn1c(SCc2ccccc2)nc(-c2ccccc2)c1-c1ccccc1
half-life [6]: 3 min
t1/2 (Liver): 15 min
EC50 [3]: 6 µM
EC50 (Influenza A virus [4]): 0.4 µM

O=C(Nc1nonc1-c1nc2ccccc2[nH]1)c1ccccc1F
EC50 [3]: > 10 µM
EC50 (Influenza A virus [4]): > 10 µM

Nc1ccc(C(=O)Cn2c(-c3nonc3NC(=O)c3ccccc3F)nc3ccccc32)cc1
EC50 [3]: 0.4 µM
EC50 (Influenza A virus [4]): 0.7 µM
